The source of these data is ChEMBL document CHEMBL4257505, “New tetrahydroisoquinoline-based P-glycoprotein modulators: decoration of the biphenyl core gives selective ligands” (Medchemcomm, 2018).

By EC50 is commonly meant the concentration at which the effect is half-maximal. One may read the efflux ratio as a quotient of directional permeabilities that is used to spot active efflux.

Activity calls are given as the source filed them.

Series [1] concerns the target T1, Broad substrate specificity ATP-binding cassette transporter ABCG2 (Homo sapiens, UniProt Q9UNQ0).
T1 sequence (Q9UNQ0 whole entry): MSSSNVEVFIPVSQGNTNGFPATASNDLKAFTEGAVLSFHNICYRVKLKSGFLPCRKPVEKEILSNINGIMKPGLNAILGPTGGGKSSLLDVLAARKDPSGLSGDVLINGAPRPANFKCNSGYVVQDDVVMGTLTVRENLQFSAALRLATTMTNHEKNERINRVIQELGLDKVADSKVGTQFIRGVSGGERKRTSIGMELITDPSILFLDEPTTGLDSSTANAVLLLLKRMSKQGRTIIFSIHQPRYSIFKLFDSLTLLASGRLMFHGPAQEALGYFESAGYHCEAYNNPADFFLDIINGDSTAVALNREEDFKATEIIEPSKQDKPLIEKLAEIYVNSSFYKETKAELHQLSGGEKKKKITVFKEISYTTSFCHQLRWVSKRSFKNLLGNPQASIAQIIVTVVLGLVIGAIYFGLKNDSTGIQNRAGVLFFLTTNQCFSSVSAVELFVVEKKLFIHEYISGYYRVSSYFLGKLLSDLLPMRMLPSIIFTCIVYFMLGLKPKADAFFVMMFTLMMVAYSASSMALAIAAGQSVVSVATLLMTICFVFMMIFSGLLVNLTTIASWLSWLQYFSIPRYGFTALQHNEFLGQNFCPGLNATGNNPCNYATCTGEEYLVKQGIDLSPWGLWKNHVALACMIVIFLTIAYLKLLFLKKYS
The series is described as follows: Inhibition of BCRP (unknown origin) expressed in MDCK cells assessed as reduction in Hoechst 33342 efflux at 100 uM preincubated for 30 mins followed by Hoechst 3334 addition measured after 30 mins by fluorescence assay. Type of series: cell-based. Particulars: 0.5 h. A digest of the protocol: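 Interference with BCRP-mediated transport of the fluorescent substrate Hoechst 33342. Not active defined at 100 μM. Means of three independent experiments, duplicate samples.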

For series [2], the target named is T2, Multidrug resistance-associated protein 1 (Homo sapiens, UniProt P33527). The series is described as follows: Inhibition of MRP1 (unknown origin) expressed in MDCK cells assessed as reduction in calcein-AM efflux preincubated for 30 mins followed by calcein-AM addition measured after 30 mins by fluorescence assay. It counts as cell-based. A digest of the protocol: (§1)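 Interference with MRP1-mediated transport of pro-fluorescent calcein-AM, reported as EC50. Not active defined at 100 μM. Means of three independent experiments, duplicate samples.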
T2 sequence (P33527 whole entry): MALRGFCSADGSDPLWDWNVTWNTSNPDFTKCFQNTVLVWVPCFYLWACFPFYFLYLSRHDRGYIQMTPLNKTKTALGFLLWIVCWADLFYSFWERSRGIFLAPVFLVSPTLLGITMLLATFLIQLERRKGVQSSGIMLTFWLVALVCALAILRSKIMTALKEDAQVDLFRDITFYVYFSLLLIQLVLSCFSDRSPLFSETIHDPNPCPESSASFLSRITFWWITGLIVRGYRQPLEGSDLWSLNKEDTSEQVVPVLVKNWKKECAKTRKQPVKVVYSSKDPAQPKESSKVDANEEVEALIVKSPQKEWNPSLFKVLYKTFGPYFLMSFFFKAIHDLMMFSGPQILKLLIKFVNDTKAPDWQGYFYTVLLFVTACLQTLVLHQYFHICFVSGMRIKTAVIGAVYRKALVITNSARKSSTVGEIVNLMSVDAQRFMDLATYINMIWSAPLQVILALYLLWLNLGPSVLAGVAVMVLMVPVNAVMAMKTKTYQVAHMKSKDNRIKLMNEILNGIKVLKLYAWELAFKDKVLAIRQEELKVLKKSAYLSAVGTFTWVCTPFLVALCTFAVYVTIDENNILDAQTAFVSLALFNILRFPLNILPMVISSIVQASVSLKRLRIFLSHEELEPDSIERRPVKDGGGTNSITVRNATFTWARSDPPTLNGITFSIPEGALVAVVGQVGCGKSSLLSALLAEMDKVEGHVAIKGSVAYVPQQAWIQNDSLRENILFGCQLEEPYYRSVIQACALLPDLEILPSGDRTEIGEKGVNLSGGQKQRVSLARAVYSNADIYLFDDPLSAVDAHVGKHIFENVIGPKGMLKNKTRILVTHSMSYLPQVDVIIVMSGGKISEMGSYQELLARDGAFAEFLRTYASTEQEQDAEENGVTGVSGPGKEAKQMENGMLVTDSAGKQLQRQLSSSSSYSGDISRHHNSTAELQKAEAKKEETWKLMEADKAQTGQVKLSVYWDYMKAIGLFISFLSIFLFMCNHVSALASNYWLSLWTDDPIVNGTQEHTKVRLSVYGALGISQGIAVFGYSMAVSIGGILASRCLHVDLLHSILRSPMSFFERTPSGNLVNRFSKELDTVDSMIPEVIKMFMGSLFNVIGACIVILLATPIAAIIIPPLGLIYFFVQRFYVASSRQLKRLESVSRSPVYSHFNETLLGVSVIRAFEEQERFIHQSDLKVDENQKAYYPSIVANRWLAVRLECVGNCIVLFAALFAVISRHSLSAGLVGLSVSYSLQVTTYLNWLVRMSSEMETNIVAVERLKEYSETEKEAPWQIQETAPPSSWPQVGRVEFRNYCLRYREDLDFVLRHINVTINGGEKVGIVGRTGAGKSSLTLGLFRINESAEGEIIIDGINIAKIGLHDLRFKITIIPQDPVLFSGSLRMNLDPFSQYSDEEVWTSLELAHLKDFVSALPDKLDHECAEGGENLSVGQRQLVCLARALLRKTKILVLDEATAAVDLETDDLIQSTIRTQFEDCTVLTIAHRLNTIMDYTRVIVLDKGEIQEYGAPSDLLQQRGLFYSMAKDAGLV

Series [3] is described as follows: Efflux ratio of apparent permeability from basolateral to apical over apical to basolateral side in human Caco2 cells at 100 uM after 120 mins. It counts as ADME, cell-based. Particulars: Caco-2. In outline:
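Bidirectional permeability across Caco-2 monolayers. Papp expressed as the basolateral-to-apical over apical-to-basolateral (BA/AB) ratio. Values from two independent experiments. A ratio >2 is read as substrate behaviour, <2 as inhibitor.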
A general note: Caco-2 monolayers are a common model of the intestinal barrier.

Series [4] addresses T3, ATP-dependent translocase ABCB1 (Homo sapiens, UniProt P08183). The series is described as follows: Inhibition of MDR1 (unknown origin) expressed in MDCK cells assessed as reduction in ATP consumption after 2 hrs by ATPlite assay. It counts as cell-based. A digest of the protocol:
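ATP cell level depletion measured in MDCK-MDR1 cells. Means of three independent experiments, samples analysed in duplicate.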

Series [5] concerns the target T3, ATP-dependent translocase ABCB1. The series is described as follows: Inhibition of MDR1 (unknown origin) expressed in MDCK cells assessed as reduction in calcein-AM efflux preincubated for 30 mins followed by calcein-AM addition measured after 30 mins by fluorescence assay. It counts as cell-based. A digest of the protocol: (§2)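 Competition with P-gp-mediated efflux of the pro-fluorescent substrate calcein-AM in MDCK-MDR1 cells, reported as EC50. Means of three independent experiments, samples in duplicate.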

Series [6] addresses T2, Multidrug resistance-associated protein 1. The series is described as follows: Inhibition of MRP1 (unknown origin) expressed in MDCK cells assessed as reduction in calcein-AM efflux at 100 uM preincubated for 30 mins followed by calcein-AM addition measured after 30 mins by fluorescence assay. Particulars: 0.5 h. Type of series: cell-based. In outline:
as §1

Series [7] addresses T3, ATP-dependent translocase ABCB1. Kind of series: Inhibition of MDR1 (unknown origin) expressed in MDCK cells assessed as increase in doxorubicin-induced cytotoxicity at 10 uM after 48 hrs by MTT assay relative to control. Further details: scale not given: the % may be the effect or the level left. Type of series: cell-based. In outline:
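MDCK-MDR1 cells treated for 48 h with compound at 10 μM, alone or together with doxorubicin at 10 μM. Antiproliferative effect compared with doxorubicin 10 μM alone.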
A general note: Formazan colour is commonly taken as a measure of viable cells.

In series [8] the test system is MDCK. The series is described as follows: Cytotoxicity against MDCK cells over-expressing MDR1 at 0.1 to 25 uM after 48 to 72 hrs by MTT assay. Type of series: ADME, cell-based, Canis lupus familiaris. Particulars: dog.
Series [9] concerns MDCK. Kind of series: Downregulation of MDR1 protein expression in MDCK-MDR1 cells at 10 uM after 48 hrs by immunoblot analysis. Type of series: functional, cell-based. Particulars: Canis lupus familiaris. In outline:
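Immunoblot of P-gp in MDCK-MDR1 cells treated at 10 μM for 48 h, with untreated cells as control. Protein extracted after incubation, actin used as loading control. Blot representative of 3 experiments.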
A general note: Immunoblotting shows a protein as a band on a membrane.

The nature of series [10]: Inhibition of P-gp (unknown origin). Further details: species or system Homo sapiens. A digest of the protocol: as §2

T3 sequence (P08183 whole entry): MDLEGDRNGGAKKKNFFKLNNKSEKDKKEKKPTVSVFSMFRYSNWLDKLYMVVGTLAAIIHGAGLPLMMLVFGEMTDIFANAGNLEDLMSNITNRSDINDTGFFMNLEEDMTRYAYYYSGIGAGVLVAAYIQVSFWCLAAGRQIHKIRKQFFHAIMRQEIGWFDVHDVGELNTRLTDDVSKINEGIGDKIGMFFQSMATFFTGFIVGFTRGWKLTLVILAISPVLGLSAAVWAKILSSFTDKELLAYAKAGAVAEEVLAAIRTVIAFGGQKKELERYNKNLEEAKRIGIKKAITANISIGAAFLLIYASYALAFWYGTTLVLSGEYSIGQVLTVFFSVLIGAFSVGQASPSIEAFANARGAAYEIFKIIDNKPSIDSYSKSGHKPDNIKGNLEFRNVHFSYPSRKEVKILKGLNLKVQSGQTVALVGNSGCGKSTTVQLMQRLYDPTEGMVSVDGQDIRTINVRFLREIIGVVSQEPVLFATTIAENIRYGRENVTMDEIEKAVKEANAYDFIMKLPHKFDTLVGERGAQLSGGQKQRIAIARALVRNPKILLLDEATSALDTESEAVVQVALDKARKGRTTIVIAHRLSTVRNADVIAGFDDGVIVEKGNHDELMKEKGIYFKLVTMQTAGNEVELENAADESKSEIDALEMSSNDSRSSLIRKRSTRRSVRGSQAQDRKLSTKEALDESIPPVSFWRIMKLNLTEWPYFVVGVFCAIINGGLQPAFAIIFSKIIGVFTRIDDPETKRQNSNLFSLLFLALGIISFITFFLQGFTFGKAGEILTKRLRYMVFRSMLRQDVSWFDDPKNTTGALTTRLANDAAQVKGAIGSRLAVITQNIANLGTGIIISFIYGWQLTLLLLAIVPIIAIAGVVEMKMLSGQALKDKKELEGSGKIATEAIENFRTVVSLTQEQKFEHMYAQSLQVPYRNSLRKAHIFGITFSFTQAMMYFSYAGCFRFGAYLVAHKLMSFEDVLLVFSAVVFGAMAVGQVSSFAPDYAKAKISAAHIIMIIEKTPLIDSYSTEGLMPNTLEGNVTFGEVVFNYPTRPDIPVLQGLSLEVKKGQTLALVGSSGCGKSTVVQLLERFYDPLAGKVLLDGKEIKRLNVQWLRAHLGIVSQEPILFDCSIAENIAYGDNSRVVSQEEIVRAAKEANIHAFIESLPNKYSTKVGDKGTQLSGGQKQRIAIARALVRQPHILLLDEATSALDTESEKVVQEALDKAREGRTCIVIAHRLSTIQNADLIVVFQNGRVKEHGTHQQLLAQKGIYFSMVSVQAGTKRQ

Turning to `COc1cc2c(cc1OC)CN(Cc1ccc(-c3ccc(O)c([N+](=O)[O-])c3)cc1)CC2`, the “inhibition (INH)” value in series [1] is recorded as “Not Active”; in series [4], “Active”. For the same molecule, the concentration for a half-maximal effect (EC50) in series [2] is 28.9 µM; in series [5], 12.7 µM. Moreover, the efflux ratio at 2 h, 100 µM in series [3] was determined as 6.3.

As to `COc1cc2c(cc1OC)CN(Cc1ccc(-c3ccc(O)cc3)cc1F)CC2`, the figures for the “inhibition (INH)” value in series [1], in series [6] and in series [4] were “Not Active”, “Not Active” and “Active”, respectively. The efflux ratio at 2 h, 100 µM in series [3] amounted to 4.1. Further, the EC50 in [5] was 4.73 µM.

Consider `COc1cc2c(cc1OC)CN(Cc1ccc(-c3ccc(O)cc3)c(OC)c1)CC2`, for which the Activity was 15% in [7] and “Non-Toxic” with MDCK [8]. The outcome with MDCK [9] was inactive. In addition, the results for the “inhibition (INH)” value in series [1] and in [4] were “Not Active” and “Active”, respectively. The figures for the EC50 in [2] and in series [5] were 38 µM and 1.51 µM, respectively. Besides, in series [3], the efflux ratio at 2 h, 100 µM turned out to be 4.4.

Regarding `COc1cc2c(cc1OC)CN(Cc1ccc(-c3ccc(O)cc3)c(F)c1)CC2`, the “inhibition (INH)” value is “Not Active” in series [1], “Not Active” in [6] and “Active” in series [4]. In addition, the efflux ratio at 2 h, 100 µM in [3] was 3.7. Besides, the EC50 in series [5] is 6.2 µM.

Take `COc1cc2c(cc1OC)CN(Cc1ccc(-c3ccc(O)c(N)c3)cc1)CC2`: the results for the “inhibition (INH)” value in series [1], in series [6] and in [4] were “Not Active”, “Not Active” and “Active”, respectively. In [3], the efflux ratio at 2 h, 100 µM came out at 7.5. Further, the EC50 in series [5] was 6.9 µM.

On to `COc1cc2c(cc1OC)CN(Cc1ccc(-c3ccc(O)cc3N)cc1)CC2`, for which the “inhibition (INH)” value is “Not Active” in series [1], “Not Active” in series [6] and “Active” in series [4]. In addition, in series [3], the efflux ratio at 2 h, 100 µM was 4.5. The EC50 in [5] was 5.4 µM.

Turning to `COc1cc2c(cc1OC)CN(Cc1ccc(-c3ccc(O)cc3OC)cc1)CC2`, the Activity in series [7] is listed as 60%; with MDCK [8], “Non-Toxic”. Moreover, in the series on MDCK [9], the result was inactive. Besides, the results for the “inhibition (INH)” value in series [1] and in series [4] were “Not Active” and “Active”, respectively. For the same molecule, the EC50 in series [2] was 62 µM; in series [5], 1.86 µM. In series [3], the efflux ratio at 2 h, 100 µM was 3.5.

Consider `COc1cc2c(cc1OC)CN(Cc1ccc(-c3ccc(O)c(F)c3)cc1)CC2`, for which the “inhibition (INH)” value in series [1] is “Not Active”; in series [6], “Not Active”; in series [4], “Active”. Also, the efflux ratio at 2 h, 100 µM in series [3] was 4.9. Moreover, the EC50 in series [5] is 2.8 µM.

On to `COc1cc2c(cc1OC)CN(Cc1ccc(-c3ccc(O)cc3)cc1)CC2`, for which the Activity in [7] came to 20%. Moreover, in the series with MDCK [9], the result was inactive. Also, the “inhibition (INH)” value in [4] is “Active”. This molecule showed an EC50 in [10] of 0.69 µM.

Consider `COc1cc(-c2ccc(O)cc2)ccc1CN1CCc2cc(OC)c(OC)cc2C1`, for which the Activity in series [7] is listed as 15%; in the series with MDCK [8], “Non-Toxic”. Also, in the series with MDCK [9], the result was inactive. The “inhibition (INH)” value is “Not Active” in series [1], “Not Active” in [6] and “Active” in [4]. Further, the efflux ratio at 2 h, 100 µM in [3] was found to be 4.5. In addition, the EC50 in series [5] was 1.6 µM.

For `COc1cc2c(cc1OC)CN(Cc1ccc(-c3ccc(O)cc3F)cc1)CC2`, the “inhibition (INH)” value in series [1] is “Not Active”; in [6], “Not Active”; in [4] it was “Active”. The efflux ratio at 2 h, 100 µM in series [3] worked out at 4.5. For the same molecule, the concentration for a half-maximal effect (EC50) in series [5] was 2.17 µM.

As to `COc1cc(-c2ccc(CN3CCc4cc(OC)c(OC)cc4C3)cc2)ccc1O`, the “inhibition (INH)” value is given as “Not Active” in series [1], “Not Active” in series [6] and “Active” in [4]. In addition, the efflux ratio at 2 h, 100 µM in [3] was 3.9. For the same molecule, the EC50 in series [5] was 2 µM.

For `COc1cc2c(cc1OC)CN(Cc1ccc(-c3ccc(O)cc3)c([N+](=O)[O-])c1)CC2`, the “inhibition (INH)” value in series [1] is “Not Active”; in series [6], “Not Active”; in series [4], “Active”. The efflux ratio at 2 h, 100 µM in series [3] worked out at 2.9. In addition, in series [5], the EC50 was 15.2 µM.

Turning to `COc1cc2c(cc1OC)CN(Cc1ccc(-c3ccc(O)cc3[N+](=O)[O-])cc1)CC2`, the “inhibition (INH)” value is reported as “Not Active” in series [1], “Not Active” in series [6] and “Active” in [4]. The efflux ratio at 2 h, 100 µM in [3] stood at 11.2. In series [5], the EC50 is 2.54 µM.

Consider `COc1cc2c(cc1OC)CN(Cc1ccc(-c3ccc(O)cc3)cc1[N+](=O)[O-])CC2`, for which the “inhibition (INH)” value in [1] is “Not Active”; in [6], “Not Active”; in series [4] it was “Active”. In [3], the efflux ratio at 2 h, 100 µM was 5.8. The 50% effective concentration (EC50) in series [5] is 8.4 µM.
